Results reported in ChEMBL document CHEMBL4350961, “Discovery of Pyrrolo[3,2- d]pyrimidin-4-one Derivatives as a New Class of Potent and Cell-Active Inhibitors of P300/CBP-Associated Factor Bromodomain” (J Med Chem, 2019).
Active and inactive are the calls of the source.

How the values were obtained:
Peregrin (Homo sapiens) = Peregrin (Homo sapiens) (UniProt P55201); assay: Binding affinity to human N-terminal His-tagged BRPF1 assessed as change in melting temperature at 10 uM by SYPRO orange dye-based fluorescence assay
Sequence of Peregrin (Homo sapiens) (P55201 whole entry): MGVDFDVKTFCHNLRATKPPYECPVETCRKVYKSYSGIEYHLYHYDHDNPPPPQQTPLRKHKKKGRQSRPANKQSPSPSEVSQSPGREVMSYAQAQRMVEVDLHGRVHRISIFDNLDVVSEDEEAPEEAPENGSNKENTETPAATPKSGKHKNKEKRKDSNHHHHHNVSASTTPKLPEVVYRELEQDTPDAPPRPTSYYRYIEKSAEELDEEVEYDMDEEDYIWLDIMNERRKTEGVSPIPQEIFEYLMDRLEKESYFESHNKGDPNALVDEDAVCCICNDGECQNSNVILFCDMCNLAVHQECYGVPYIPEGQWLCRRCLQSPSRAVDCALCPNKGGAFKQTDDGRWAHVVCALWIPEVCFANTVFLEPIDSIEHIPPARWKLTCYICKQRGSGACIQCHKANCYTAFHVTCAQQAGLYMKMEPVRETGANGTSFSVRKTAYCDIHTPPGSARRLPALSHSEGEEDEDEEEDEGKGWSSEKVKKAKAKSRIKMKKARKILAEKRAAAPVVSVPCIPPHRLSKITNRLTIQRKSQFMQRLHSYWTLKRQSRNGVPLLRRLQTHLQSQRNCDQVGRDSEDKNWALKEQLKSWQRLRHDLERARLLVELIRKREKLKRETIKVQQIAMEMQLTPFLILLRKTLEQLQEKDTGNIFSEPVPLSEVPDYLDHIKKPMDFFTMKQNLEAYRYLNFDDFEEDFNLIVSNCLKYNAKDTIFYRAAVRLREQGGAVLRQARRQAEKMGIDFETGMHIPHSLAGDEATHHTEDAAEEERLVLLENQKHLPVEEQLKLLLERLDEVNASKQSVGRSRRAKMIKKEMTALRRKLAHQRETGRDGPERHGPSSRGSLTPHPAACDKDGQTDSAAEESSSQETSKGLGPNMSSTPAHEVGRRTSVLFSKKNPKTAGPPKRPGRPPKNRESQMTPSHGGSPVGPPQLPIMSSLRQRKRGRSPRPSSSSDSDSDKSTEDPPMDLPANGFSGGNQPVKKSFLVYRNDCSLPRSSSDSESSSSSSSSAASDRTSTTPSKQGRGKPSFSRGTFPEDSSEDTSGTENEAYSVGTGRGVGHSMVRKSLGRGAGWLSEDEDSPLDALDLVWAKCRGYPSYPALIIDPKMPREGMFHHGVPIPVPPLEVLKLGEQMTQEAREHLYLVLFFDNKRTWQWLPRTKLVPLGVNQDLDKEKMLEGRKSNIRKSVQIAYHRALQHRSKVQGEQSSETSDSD
In short: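 Thermal shift with His-tagged human bromodomain at 2 μM final in 10 mM HEPES pH 7.5, 500 mM NaCl. Compound at 10 μM final with 0.1% DMSO; SYPRO Orange at 1:1000. Equilibrated 3 min at 25 °C, then heated from 25 to 95 °C at 1 °C/min. Melting temperature shift taken from fluorescence; at least duplicate.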

[1] = target: Histone acetyltransferase KAT2B (Homo sapiens, UniProt Q92831); assay: Binding affinity to human partial length PCAF (G715 to D831 residues) expressed in bacterial expression system at 1 uM by BROMOscan assay
In short: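 BROMOscan bromodomain cross-screen run by an outside service, compound at 1 µM against 32 recombinant bromodomains. Binding given as percent of control.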

[2] = Oral bioavailability in Sprague-Dawley rat at 10 mg/kg administered via gavage by LC-MS/MS analysis; format: ADME, organism-based; details: in vivo
[3] = target: Calcium/calmodulin-dependent protein kinase type 1B (Homo sapiens) (UniProt Q6P2M8); assay: Inhibition of recombinant full-length human CaMK1beta at 10 uM using calmodulin as substrate measured after 40 mins in presence of [gamma33P]ATP by scintillation counting method
[4] = target: Cyclin-dependent kinase 1/cyclin B1 (Homo sapiens) (UniProt P06493+P14635); assay: Inhibition of recombinant full-length human CDK1/cyclinB at 10 uM using histone H1 as substrate measured after 40 mins in presence of [gamma33P]ATP by scintillation counting method; format: protein-complex assay
[5] = target: Serine/threonine-protein kinase 35 (Homo sapiens) (UniProt Q8TDR2); assay: Inhibition of recombinant full length human CLIK1 at 10 uM using RSRSRSRSRSRSRSR as substrate measured after 40 mins in presence of [gamma33P]ATP by scintillation counting method
[6] = target: Dual specificity protein kinase CLK2 (Homo sapiens) (UniProt P49760); assay: Inhibition of recombinant human CLK2 (138 to end residues) at 10 uM using YRRAAVPPSPSLSRHSSPHQS(p)EDEEE as substrate measured after 40 mins in presence of [gamma33P]ATP by scintillation counting method
[7] = target: Tyrosine-protein kinase CSK (Homo sapiens) (UniProt P41240); assay: Inhibition of full-length recombinant human CSK at 10 uM using poly(Glu, Tyr) 4:1 as substrate measured after 40 mins in presence of [gamma33P]ATP by scintillation counting method
In short: (§1)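 Kinase panel of 422 kinases screened by Eurofins KinaseProfiler at a single test-compound concentration of 10 µM.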

[8] = target: G protein-coupled receptor kinase 6 (Homo sapiens) (UniProt P43250); assay: Inhibition of recombinant full-length human GRK6 at 10 uM using casein as substrate measured after 40 mins in presence of [gamma33P]ATP by scintillation counting method
Sequence of G protein-coupled receptor kinase 6 (Homo sapiens) (P43250 whole entry, looked up): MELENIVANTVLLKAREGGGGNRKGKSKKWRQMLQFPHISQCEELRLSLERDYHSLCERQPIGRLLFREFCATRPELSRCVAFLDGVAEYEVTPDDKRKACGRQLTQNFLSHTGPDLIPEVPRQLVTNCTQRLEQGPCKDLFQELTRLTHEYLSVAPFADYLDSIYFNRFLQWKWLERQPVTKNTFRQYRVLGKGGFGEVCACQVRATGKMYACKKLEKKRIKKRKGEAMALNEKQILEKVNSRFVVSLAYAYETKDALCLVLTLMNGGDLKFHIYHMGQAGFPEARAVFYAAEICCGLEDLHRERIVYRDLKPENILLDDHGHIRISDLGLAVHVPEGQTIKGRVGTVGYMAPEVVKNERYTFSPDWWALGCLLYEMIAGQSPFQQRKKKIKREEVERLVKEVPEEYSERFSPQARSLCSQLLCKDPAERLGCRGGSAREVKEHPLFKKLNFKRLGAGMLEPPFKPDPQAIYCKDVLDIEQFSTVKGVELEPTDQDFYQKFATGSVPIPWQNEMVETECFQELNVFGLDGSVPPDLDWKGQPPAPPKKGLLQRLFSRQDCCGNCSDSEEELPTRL

[9] = target: Insulin-like growth factor 1 receptor (Homo sapiens) (UniProt P08069); assay: Inhibition of recombinant human IGF1R (959 to end residues) at 10 uM using KKKSPGEYVNIEFG as substrate measured after 40 mins in presence of [gamma33P]ATP by scintillation counting method
[10] = target: Misshapen-like kinase 1 (Homo sapiens) (UniProt Q8N4C8); assay: Inhibition of recombinant human MINK (1 to 310 residues) at 10 uM using myelin basic protein as substrate measured after 40 mins in presence of [gamma33P]ATP by scintillation counting method
[11] = target: Serine/threonine-protein kinase Nek3 (Homo sapiens) (UniProt P51956); assay: Inhibition of recombinant full-length human NEK3 at 10 uM using myelin basic protein as substrate measured after 40 mins in presence of [gamma33P]ATP by scintillation counting method
[12] = target: Serine/threonine-protein kinase MARK2 (Homo sapiens) (UniProt Q7KZI7); assay: Inhibition of recombinant full-length human PAR1Balpha at 10 uM using KKKVSRSGLYRSPSMPENLNRPR as substrate measured after 40 mins in presence of [gamma33P]ATP by scintillation counting method
Sequence of Serine/threonine-protein kinase MARK2 (Homo sapiens) (Q7KZI7 whole entry, the tested form may be a part): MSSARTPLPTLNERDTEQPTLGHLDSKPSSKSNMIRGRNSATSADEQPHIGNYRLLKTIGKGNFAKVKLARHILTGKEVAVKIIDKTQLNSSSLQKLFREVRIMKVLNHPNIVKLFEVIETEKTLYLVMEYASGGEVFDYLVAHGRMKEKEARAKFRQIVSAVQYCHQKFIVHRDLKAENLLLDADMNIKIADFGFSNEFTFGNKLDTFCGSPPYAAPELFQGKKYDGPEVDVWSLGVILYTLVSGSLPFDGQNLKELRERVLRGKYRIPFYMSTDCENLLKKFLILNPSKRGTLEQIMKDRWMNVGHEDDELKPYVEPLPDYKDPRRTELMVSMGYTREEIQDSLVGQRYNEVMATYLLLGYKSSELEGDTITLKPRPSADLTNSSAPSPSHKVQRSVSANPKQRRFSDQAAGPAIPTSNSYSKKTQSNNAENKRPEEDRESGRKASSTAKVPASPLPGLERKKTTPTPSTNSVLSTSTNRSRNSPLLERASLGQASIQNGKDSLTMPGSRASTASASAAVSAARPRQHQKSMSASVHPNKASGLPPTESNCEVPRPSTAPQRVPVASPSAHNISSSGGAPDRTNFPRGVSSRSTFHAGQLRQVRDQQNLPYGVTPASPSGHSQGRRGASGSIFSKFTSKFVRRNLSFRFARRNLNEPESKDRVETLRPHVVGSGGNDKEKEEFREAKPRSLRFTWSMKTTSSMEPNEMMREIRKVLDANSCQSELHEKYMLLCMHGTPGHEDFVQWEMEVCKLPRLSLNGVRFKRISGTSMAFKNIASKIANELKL

[13] = target: PAS domain-containing serine/threonine-protein kinase (Homo sapiens) (UniProt Q96RG2); assay: Inhibition of recombinant human PASK (995 to end residues) at 10 uM using KKLNRTLSFAEPG as substrate measured after 40 mins in presence of [gamma33P]ATP by scintillation counting method
Sequence of PAS domain-containing serine/threonine-protein kinase (Homo sapiens) (Q96RG2 whole entry, the tested form may be a part): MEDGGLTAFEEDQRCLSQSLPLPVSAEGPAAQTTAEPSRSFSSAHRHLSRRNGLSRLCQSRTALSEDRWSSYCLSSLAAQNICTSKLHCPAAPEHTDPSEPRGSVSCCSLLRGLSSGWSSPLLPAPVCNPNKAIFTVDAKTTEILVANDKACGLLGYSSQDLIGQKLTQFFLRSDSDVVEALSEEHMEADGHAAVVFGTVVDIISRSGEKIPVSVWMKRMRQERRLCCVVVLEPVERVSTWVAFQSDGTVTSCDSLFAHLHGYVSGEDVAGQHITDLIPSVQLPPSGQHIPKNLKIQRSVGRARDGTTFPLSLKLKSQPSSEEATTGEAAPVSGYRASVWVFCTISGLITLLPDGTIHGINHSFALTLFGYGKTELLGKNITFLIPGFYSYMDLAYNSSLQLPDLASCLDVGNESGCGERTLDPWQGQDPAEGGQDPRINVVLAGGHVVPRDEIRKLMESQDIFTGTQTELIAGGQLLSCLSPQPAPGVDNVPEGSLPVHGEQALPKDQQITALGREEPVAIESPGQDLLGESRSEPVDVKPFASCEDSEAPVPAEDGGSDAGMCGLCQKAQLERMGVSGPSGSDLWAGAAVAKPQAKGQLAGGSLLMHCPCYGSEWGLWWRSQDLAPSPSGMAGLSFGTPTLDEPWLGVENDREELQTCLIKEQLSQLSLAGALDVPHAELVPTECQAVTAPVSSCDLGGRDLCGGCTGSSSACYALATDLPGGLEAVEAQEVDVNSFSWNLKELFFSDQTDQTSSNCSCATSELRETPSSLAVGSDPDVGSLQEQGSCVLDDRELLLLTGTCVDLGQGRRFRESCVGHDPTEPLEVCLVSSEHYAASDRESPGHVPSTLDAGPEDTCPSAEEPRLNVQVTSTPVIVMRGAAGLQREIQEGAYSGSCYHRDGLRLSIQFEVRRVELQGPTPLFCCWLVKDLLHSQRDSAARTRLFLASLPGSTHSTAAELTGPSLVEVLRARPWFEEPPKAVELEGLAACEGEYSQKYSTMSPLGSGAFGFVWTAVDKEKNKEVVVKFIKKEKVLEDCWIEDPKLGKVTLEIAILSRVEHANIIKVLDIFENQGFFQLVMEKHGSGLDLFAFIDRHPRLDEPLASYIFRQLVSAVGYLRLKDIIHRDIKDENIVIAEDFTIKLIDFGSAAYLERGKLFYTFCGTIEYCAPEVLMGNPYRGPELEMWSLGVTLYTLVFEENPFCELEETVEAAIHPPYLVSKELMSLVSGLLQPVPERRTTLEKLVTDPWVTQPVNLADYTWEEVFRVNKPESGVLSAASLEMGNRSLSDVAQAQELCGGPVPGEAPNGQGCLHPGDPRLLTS

[14] = system: Platelet-derived growth factor receptor alpha (Homo sapiens), P16234 [V561D]; assay: Inhibition of recombinant human PDGFRalpha V561D mutant (550 to end residues) at 10 uM using GGMEDIYFEFMGGKKK as substrate measured after 40 mins in presence of [gamma33P]ATP by scintillation counting method
[15] = target: 3-phosphoinositide-dependent protein kinase 1 (Homo sapiens) (UniProt O15530); assay: Inhibition of recombinant human PDK1 (52 to end residues) at 10 uM using PDKtide as substrate measured after 40 mins in presence of [gamma33P]ATP by scintillation counting method
[16] = target: cGMP-dependent protein kinase 2 (Homo sapiens) (UniProt Q13237); assay: Inhibition of recombinant full-length human PRKG2 at 10 uM using KKLRRTLSFAEPG as substrate measured after 40 mins in presence of [gamma33P]ATP by scintillation counting method
[17] = target: Serine/threonine-protein kinase SIK2 (Homo sapiens) (UniProt Q9H0K1); assay: Inhibition of human SIK2 (1 to 276 residues) using KKKVSRSGLYRSPSMPENLNRPR as substrate measured after 40 mins in presence of [gamma33P]ATP by scintillation counting method; in short: as §1
[18] = system: Angiopoietin-1 receptor (Homo sapiens), Q02763 [Q939H,Q940H,R849W]; assay: Inhibition of human Tie2 Q939H/Q940H/R849W mutant (771 to end residues) using EFPIYDFLPAKKK as substrate measured after 40 mins in presence of [gamma33P]ATP by scintillation counting method
[19] = target: Non-receptor tyrosine-protein kinase TYK2 (Homo sapiens) (UniProt P29597); assay: Inhibition of human TYK2 (875 to end residues) using GGMEDIYFEFMGGKKK as substrate measured after 40 mins in presence of [gamma33P]ATP by scintillation counting method
[20] = target: Serine/threonine-protein kinase ULK2 (Homo sapiens) (UniProt Q8IYT8); assay: Inhibition of human ULK2 (1 to 306 residues) using casein as substrate measured after 40 mins in presence of [gamma33P]ATP by scintillation counting method
Sequence of Serine/threonine-protein kinase ULK2 (Homo sapiens) (Q8IYT8 whole entry, the tested form may be a part): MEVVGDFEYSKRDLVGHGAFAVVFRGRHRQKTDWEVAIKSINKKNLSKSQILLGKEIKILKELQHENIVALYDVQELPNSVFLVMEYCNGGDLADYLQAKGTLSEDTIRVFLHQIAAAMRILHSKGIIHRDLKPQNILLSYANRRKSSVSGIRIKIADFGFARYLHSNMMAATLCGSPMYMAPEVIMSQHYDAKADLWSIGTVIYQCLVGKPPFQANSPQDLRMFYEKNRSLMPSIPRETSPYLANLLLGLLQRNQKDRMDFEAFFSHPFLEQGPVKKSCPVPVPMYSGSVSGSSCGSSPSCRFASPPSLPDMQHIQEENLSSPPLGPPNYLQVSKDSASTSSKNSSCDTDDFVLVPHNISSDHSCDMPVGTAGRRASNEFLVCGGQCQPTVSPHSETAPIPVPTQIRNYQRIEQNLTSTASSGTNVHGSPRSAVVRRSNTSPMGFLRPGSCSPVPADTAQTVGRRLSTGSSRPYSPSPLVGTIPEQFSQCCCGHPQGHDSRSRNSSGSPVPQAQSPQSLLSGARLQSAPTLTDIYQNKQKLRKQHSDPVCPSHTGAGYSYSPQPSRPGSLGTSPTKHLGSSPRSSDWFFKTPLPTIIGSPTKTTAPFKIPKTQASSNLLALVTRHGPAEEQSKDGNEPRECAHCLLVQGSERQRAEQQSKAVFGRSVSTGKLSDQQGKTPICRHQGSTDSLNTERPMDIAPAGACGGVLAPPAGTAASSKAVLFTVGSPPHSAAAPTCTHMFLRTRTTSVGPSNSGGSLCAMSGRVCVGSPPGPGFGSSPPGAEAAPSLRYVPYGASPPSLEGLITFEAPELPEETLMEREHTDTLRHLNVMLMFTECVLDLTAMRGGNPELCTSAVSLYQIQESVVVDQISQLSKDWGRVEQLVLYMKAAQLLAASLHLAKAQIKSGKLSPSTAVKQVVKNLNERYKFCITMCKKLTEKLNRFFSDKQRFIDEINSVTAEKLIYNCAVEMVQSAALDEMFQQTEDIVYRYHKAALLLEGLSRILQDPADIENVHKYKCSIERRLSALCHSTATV

[21] = target: DNA-dependent protein kinase catalytic subunit (Homo sapiens) (UniProt P78527); assay: Inhibition of recombinant full-length human DNA-PK at 10 uM using GST-cMyc-p53 as substrate measured after 40 mins by fluorescence assay
Mus musculus = species: Mus musculus; assay: Inhibition of recombinant full-length mouse PI3K p110alpha/p85alpha H1047R mutant at 10 uM using phosphatidylinositol-4, 5-bisphosphate as substrate measured after 40 mins by HTRF assay

CN1C[C@H](Nc2nc3cc[nH]c3c(=O)n2C)C[C@H](c2ccc3c(c2)OCCO3)C1
inactive: inhibition [3] | inhibition [4] | inhibition [5] | inhibition [6] | inhibition [7] | inhibition [8] | inhibition [9] | inhibition [10] | inhibition [11] | inhibition [12] | inhibition [13] | inhibition [14] | inhibition [15] | inhibition [16] | inhibition [17] | inhibition [18] | inhibition [19] | inhibition [20] | inhibition [21] | inhibition (Mus musculus)
52%: bioavailability [2]
2.6 °C: ΔTm (Peregrin (Homo sapiens))
active: Activity [1]
